ChEMBL document CHEMBL1255226 (J Med Chem, 2010)
Activity calls are given as the source filed them. No cut-off for these calls is given here.

Legend:
[1] = target: Serine/threonine-protein kinase mTOR (Mus musculus, UniProt Q9JLN9); experiment: Inhibition of mTOR in p53-deficient MEF assessed as phosphorylation of S6K1 at Thr389 by immunoblotting
[2] = target: Phosphatidylinositol 4,5-bisphosphate 3-kinase catalytic subunit alpha isoform (Homo sapiens, UniProt P42336, S473D); experiment: Inhibition of PI3Kalpha in human PC3 cells expressing Akt1 S473D mutant assessed as phosphorylation of Akt Thr308 by immunoblotting; type: cell-based, PC-3
Chain of Phosphatidylinositol 4,5-bisphosphate 3-kinase catalytic subunit alpha isoform (P42336 whole entry, looked up, stated change not applied, canonical isoform): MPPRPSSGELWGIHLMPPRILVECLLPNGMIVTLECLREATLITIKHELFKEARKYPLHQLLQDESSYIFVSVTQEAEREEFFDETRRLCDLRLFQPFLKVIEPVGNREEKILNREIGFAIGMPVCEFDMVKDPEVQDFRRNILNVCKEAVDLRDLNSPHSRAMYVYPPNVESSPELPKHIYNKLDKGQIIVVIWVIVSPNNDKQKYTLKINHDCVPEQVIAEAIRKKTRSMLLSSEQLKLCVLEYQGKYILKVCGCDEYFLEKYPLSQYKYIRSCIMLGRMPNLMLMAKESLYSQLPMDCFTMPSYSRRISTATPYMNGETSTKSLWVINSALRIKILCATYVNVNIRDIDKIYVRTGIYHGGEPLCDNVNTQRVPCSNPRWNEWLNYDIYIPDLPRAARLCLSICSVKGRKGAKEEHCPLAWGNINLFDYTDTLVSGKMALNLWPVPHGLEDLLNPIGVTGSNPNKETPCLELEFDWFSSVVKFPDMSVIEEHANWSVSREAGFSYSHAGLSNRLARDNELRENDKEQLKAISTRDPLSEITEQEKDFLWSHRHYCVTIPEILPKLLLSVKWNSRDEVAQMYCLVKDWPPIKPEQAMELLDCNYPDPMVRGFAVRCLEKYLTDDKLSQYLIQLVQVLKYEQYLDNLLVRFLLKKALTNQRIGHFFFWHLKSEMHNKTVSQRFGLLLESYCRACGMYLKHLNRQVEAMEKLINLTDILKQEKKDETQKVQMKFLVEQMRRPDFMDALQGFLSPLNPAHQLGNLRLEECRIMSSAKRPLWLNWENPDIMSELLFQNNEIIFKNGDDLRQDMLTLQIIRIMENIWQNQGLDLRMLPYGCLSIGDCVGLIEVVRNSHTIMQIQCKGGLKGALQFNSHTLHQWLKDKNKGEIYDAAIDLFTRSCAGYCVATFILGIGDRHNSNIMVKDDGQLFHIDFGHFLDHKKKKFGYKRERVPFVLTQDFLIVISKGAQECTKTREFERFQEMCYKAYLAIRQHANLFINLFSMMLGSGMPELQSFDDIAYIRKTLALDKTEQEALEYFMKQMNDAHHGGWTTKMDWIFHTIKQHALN

[3] = target: Serine/threonine-protein kinase mTOR (Homo sapiens, UniProt P42345)
[4] = AUC in Swiss albino mouse at 10 mg, ip; type: ADME, organism-based; conditions: plasma
Mus musculus [5] = experiment: In vivo inhibition of mTOR complex 2 in C57BL/6 mouse assessed as reduction of Akt1 phosphorylation at S473 at 20 mg/kg, ip after 2 to 3 hrs by Western blotting
[6] = Tmax in Swiss albino mouse at 10 mg, ip; type: ADME, organism-based; conditions: in vivo
[7] = Mean retention time in C57BL/6 mouse at 10 mg/kg, po; type: ADME, organism-based; set-up: dose 10 mg/kg, route oral; conditions: in vivo
[8] = target: Phosphatidylinositol 4-kinase alpha (Homo sapiens, UniProt P42356); experiment: Inhibition of PI4Kalpha
Chain of Phosphatidylinositol 4-kinase alpha (P42356 whole entry): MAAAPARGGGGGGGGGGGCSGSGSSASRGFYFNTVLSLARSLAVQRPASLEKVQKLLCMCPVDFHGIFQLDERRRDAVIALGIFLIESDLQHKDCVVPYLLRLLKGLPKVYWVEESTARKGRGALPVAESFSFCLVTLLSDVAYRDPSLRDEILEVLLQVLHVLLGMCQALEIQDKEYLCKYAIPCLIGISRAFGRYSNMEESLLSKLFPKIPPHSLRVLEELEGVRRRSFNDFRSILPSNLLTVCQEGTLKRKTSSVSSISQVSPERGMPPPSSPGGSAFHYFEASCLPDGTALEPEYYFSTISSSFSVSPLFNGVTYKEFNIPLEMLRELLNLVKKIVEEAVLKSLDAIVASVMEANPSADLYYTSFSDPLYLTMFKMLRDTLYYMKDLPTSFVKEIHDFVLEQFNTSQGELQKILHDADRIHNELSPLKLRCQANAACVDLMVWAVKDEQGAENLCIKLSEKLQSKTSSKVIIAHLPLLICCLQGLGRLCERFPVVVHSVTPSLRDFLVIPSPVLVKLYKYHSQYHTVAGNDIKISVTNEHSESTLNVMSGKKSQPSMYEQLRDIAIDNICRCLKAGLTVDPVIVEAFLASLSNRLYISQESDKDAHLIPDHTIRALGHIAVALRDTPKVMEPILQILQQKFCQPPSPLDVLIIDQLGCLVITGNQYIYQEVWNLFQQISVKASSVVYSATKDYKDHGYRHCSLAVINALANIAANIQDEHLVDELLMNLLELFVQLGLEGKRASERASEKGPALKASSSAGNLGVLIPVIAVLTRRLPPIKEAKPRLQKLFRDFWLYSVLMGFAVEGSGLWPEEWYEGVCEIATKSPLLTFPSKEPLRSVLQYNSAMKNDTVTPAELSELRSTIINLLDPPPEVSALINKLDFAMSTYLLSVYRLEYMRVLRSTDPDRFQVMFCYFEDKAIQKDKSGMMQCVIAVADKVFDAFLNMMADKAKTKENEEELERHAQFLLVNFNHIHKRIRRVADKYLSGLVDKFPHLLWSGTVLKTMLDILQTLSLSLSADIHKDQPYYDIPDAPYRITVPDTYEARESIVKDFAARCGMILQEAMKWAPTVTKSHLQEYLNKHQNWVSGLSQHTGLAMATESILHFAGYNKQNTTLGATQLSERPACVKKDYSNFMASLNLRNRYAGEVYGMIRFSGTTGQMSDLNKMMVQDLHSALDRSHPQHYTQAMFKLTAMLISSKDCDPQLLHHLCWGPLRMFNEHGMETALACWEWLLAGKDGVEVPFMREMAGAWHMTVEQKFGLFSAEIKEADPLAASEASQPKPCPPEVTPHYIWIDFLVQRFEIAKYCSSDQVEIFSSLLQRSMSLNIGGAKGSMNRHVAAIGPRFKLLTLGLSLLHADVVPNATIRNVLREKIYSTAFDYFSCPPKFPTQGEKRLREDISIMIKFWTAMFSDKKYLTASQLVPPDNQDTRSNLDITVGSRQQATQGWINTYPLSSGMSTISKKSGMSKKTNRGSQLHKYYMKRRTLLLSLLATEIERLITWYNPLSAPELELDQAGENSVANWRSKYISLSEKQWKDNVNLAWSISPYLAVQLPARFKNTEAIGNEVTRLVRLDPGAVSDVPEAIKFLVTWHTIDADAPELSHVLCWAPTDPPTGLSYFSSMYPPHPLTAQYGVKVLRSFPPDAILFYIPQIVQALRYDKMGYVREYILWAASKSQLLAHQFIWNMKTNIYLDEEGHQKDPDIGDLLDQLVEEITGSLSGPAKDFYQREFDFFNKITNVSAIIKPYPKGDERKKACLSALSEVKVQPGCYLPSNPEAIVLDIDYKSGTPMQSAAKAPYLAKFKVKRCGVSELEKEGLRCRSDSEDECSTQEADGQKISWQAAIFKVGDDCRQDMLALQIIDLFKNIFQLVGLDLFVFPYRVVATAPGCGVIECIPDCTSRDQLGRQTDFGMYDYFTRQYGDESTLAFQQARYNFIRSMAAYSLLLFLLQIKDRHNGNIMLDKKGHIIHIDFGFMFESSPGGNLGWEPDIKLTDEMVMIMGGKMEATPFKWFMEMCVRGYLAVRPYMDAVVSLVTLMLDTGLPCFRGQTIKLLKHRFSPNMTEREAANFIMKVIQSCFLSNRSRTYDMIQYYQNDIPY
Outline: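 Biochemical LanthaScreen enzymatic lipid kinase assay run as an outsourced profiling service. Inhibitor at 10 concentrations, three-fold serial dilutions starting from 1 μM. ATP at the apparent ATP Km for the assay. IC50 derived from the dose-response.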

[9] = Mean retention time in C57BL/6 mouse at 1 mg/kg, iv; type: ADME, organism-based; set-up: dose 1 mg/kg, route intravenous; conditions: in vivo
Mus musculus [10] = experiment: In vivo inhibition of mTOR complex 1 in C57BL/6 mouse liver assessed as reduction of S6 phosphorylation at S235/236 at 20 mg/kg, ip after up to 10 hrs by Western blotting; type: functional, organism-based; set-up: dose 20 mg/kg
Outline: (§1)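 They received a single IP dose of 20 mg/kg (NMP stock diluted 1:4 with 50% PEG400) for 2, 6 or 10 h; vehicle controls were dosed for 10 h. Mice were re-fed 1 h before sacrifice. Liver and lung were sonicated in HEPES pH 7.4 lysis buffer with phosphatase and protease inhibitors. Lysates were Bradford-normalized and immunoblotted for Akt S473 and S6 S235/236.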

[11] = Volume of distribution at steady state in C57BL/6 mouse at 1 mg/kg, iv; type: ADME, organism-based; set-up: dose 1 mg/kg, route intravenous; conditions: in vivo, read-out: Vdss
[12] = Cmax in C57BL/6 mouse at 1 mg/kg, iv; type: ADME, organism-based; set-up: dose 1 mg/kg, route intravenous; conditions: in vivo
[13] = AUC in C57BL/6 mouse at 10 mg/kg, po; type: ADME, organism-based; set-up: dose 10 mg/kg, route oral; conditions: plasma
Mus musculus [14] = experiment: In vivo inhibition of mTOR complex 1 in C57BL/6 mouse lung assessed as reduction of S6 phosphorylation at S235/236 at 20 mg/kg, ip after up to 6 hrs by Western blotting; type: functional, organism-based; set-up: dose 20 mg/kg; outline: as §1
[15] = Cmax in C57BL/6 mouse at 10 mg/kg, po; type: ADME, organism-based; set-up: dose 10 mg/kg, route oral; conditions: in vivo
[16] = AUC in C57BL/6 mouse at 1 mg/kg, iv; type: ADME, organism-based; set-up: dose 1 mg/kg, route intravenous; conditions: plasma
[17] = Tmax in C57BL/6 mouse at 10 mg/kg, po; type: ADME, organism-based; set-up: dose 10 mg/kg, route oral; conditions: in vivo
[18] = Cmax in Swiss albino mouse at 10 mg, ip; type: ADME, organism-based; set-up: dose 10 mg, route intraperitoneal; conditions: in vivo

In the case of `CN(C)CCC(=O)N1CCN(c2ccc(Nc3ccnc4ccc(-c5cnc6ccccc6c5)cc34)cc2C(F)(F)F)CC1`, the IC50 [1] is reported as over 0.3 µM and the IC50 [2] is reported as over 0.3 µM.

`CCC(=O)N1CC=C(c2ccc(-n3c(=O)ccc4cnc5ccc(-c6cnc7ccccc7c6)cc5c43)cc2C(F)(F)F)CC1` showed an IC50 [1] of 0.03 µM.

`O=C(CN1CCOCC1)N1CCC(c2ccc(-n3c(=O)ccc4cnc5ccc(-c6cnc7ccccc7c6)cc5c43)cc2C(F)(F)F)CC1` gave an IC50 [1] of 0.005 µM.

In the case of `CCC(=O)N1CCN(c2ccc(-n3c(=O)c(C)cc4cnc5ccc(-c6cnc7ccccc7c6)cc5c43)cc2C(F)(F)F)CC1`, the IC50 [1] is reported as 0.1 µM.

In the case of `CCC(=O)N1CCN(c2ccc(-n3c(=O)cc(C)c4cnc5ccc(-c6cnc7ccccc7c6)cc5c43)cc2C(F)(F)F)CC1`, the IC50 [1] is reported as over 0.3 µM.

`CCC(=O)N1CCN(c2ccc(-n3c(=O)n(C)c(=O)c4cnc5ccc(-c6cnc7ccccc7c6)cc5c43)cc2C(F)(F)F)CC1` showed an IC50 [1] of 0.3 µM.

With `CCC(=O)N1CCN(c2ccc(N3C(=O)NCc4cnc5ccc(-c6cnc7ccccc7c6)cc5c43)cc2C(F)(F)F)CC1` the IC50 [1] was over 0.3 µM.

`CCC(=O)N1CCN(c2ccc(N3C(=O)OCc4cnc5ccc(-c6cnc7ccccc7c6)cc5c43)cc2C(F)(F)F)CC1` gave an IC50 [1] of over 0.3 µM.

`CC(=O)N1CCN(c2ccc(-n3c(=O)ccc4cnc5ccc(-c6cnc7ccccc7c6)cc5c43)cc2C(F)(F)F)CC1` gave an IC50 [1] of 0.003 µM, an IC50 [3] of 0.0054 µM and an IC50 [2] of over 0.3 µM.

With `O=C(O)N1CCN(c2ccc(Nc3ccnc4ccc(-c5cnc6ccccc6c5)cc34)cc2C(F)(F)F)CC1` the IC50 [1] was over 0.3 µM and the IC50 [2] was over 0.3 µM.

For `CCC(=O)N1CCN(c2ccc(-n3c(=O)ccc4cnc5ccc(-c6cnc7ccccc7c6)cc5c43)cc2C(F)(F)F)CC1` [TORIN1], the AUC [4] was 5720 ng·h/mL, the inhibition (Mus musculus [5]) was “Active” and the Tmax [6] was 4.8 min. It also gave an MRT [7] of 90.6 min, an IC50 [8] of over 10 µM and an MRT [9] of 25.8 min. The inhibition (Mus musculus [10]) was “Active”, the Vd [11] was 0.59 L/kg and the Cmax [12] was 2760 ng/mL. For the same molecule, the AUC [13] was 396 ng·h/mL, the inhibition (Mus musculus [14]) was “Active” and the Cmax [15] was 223 ng/mL. It also gave an AUC [16] of 720 ng·h/mL, a Tmax [17] of 15 min and a Cmax [18] of 5120 ng/mL.
